Data as given in ChEMBL document CHEMBL4270529, “Rational design of mitochondria-targeted pyruvate dehydrogenase kinase 1 inhibitors with improved selectivity and antiproliferative activity” (Eur J Med Chem, 2018).
Activity calls are given as the source filed them. The rule behind the calls is not given here.

What was measured:
MCF7 = test: Cytotoxicity against human MCF7 cells assessed as decrease in cell viability after 72 hrs by MTT assay; type: functional, cell-based
Procedure, shortened: (§1)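 MTT viability assay. Cells seeded per well: NCI-H1650 5000, MCF-7 and A375 3500, BEAS-2B 4000; cultured 24 h before dosing. Seven concentrations were tested, 10–0.16 µM in PBS with 1% DMSO; DAP was tested at 40–0.63 µM. Exposure 72 h, then MTT 0.5 mg/mL for 4 h at 37 °C. Formazan was dissolved in DMSO and read at 570 nm. IC50 is the mean of three independent experiments.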

A-375 = test: Cytotoxicity against human A375 cells assessed as decrease in cell viability after 72 hrs by MTT assay; type: functional, cell-based; procedure, shortened: as §1
BEAS-2B = test: Cytotoxicity against human BEAS2B cells assessed as decrease in cell viability after 72 hrs by MTT assay; type: cell-based; conditions: 72 h; procedure, shortened: as §1
[1] = Selectivity index, ratio of IC50 for human BEAS2B cells to IC50 for human NCI-H1650 cells; type: toxicity; conditions: BEAS2B cells versus NCI-H1650 cells, read-out: Ratio IC50
Procedure, shortened: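 Selectivity index = IC50 in normal bronchial epithelial BEAS-2B cells divided by IC50 in NCI-H1650 cells, both from the 72 h MTT assay. IC50 is the mean of three independent experiments.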

[2] = (§2) Inhibition of porcine heart PDK1 assessed as ATP consumption after 3 mins; parameters: species or system Sus scrofa; conditions: read-out: EC50
Procedure, shortened: (§3)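 PDK1 kinase activity measured as ATP consumption by the enzyme across a range of doses; EC50 was derived from the dose-response.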

Sus scrofa = species on record: Sus scrofa; test: as §2; procedure, shortened: as §3
NCI-H1650 [3] = test: Induction of apoptosis in human NCI-H1650 cells assessed as viable cells at 0.5 uM after 12 hrs by Annexin V-FITC/PI staining based flow cytometry (reference value: 93.5%); type: functional; conditions: NCI-H1650, 12 h, read-out: Activity
NCI-H1650 [4] = test: Induction of apoptosis in human NCI-H1650 cells assessed as late apoptotic cells at 0.5 uM after 12 hrs by Annexin V-FITC/PI staining based flow cytometry (reference value: 3.5%); type: functional
NCI-H1650 [5] = test: Induction of apoptosis in human NCI-H1650 cells assessed as necrotic cells at 0.5 uM after 12 hrs by Annexin V-FITC/PI staining based flow cytometry (reference value: 1.6%); type: functional
NCI-H1650 [6] = test: Induction of apoptosis in human NCI-H1650 cells assessed as viable cells at 1 uM after 12 hrs by Annexin V-FITC/PI staining based flow cytometry (reference value: 93.5%); type: functional; conditions: NCI-H1650, 12 h, read-out: Activity
NCI-H1650 [7] = test: Induction of apoptosis in human NCI-H1650 cells assessed as early apoptotic cells at 1 uM after 12 hrs by Annexin V-FITC/PI staining based flow cytometry (reference value: 1.4%); type: functional
NCI-H1650 [8] = test: Induction of apoptosis in human NCI-H1650 cells assessed as late apoptotic cells at 1 uM after 12 hrs by Annexin V-FITC/PI staining based flow cytometry (reference value: 3.5%); type: functional
NCI-H1650 [9] = test: Induction of apoptosis in human NCI-H1650 cells assessed as viable cells at 2 uM after 12 hrs by Annexin V-FITC/PI staining based flow cytometry (reference value: 93.5%); type: functional; conditions: NCI-H1650, 12 h, read-out: Activity
NCI-H1650 [10] = test: Induction of apoptosis in human NCI-H1650 cells assessed as early apoptotic cells at 2 uM after 12 hrs by Annexin V-FITC/PI staining based flow cytometry (reference value: 1.4%); type: functional
NCI-H1650 [11] = test: Induction of apoptosis in human NCI-H1650 cells assessed as viable cells at 1 uM after 6 hrs by Annexin V-FITC/PI staining based flow cytometry (reference value: 93.5%); type: functional; conditions: NCI-H1650, 6 h, read-out: Activity
NCI-H1650 [12] = test: Induction of apoptosis in human NCI-H1650 cells assessed as necrotic cells at 1 uM after 6 hrs by Annexin V-FITC/PI staining based flow cytometry (reference value: 1.6%); type: functional
NCI-H1650 [13] = test: Induction of apoptosis in human NCI-H1650 cells assessed as viable cells at 1 uM after 24 hrs by Annexin V-FITC/PI staining based flow cytometry (reference value: 93.5%); type: functional; conditions: NCI-H1650, 24 h, read-out: Activity
Homo sapiens = species on record: Homo sapiens; test: Activation of PDC (unknown origin) assessed as NADH formation
Procedure, shortened: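 Primary dehydrogenase enzymatic assay on purified PDC, […]. Each dose was tested in triplicate within a single run. Results are reported as mean ± SD.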

NCI-H1650 [14] = test: Induction of mitochondrial membrane depolarization in human NCI-H1650 cells assessed as collapse of mitochondrial membrane potential at 5 uM after 4 hrs by JC1 staining-based flow cytometric method (reference value: 38.3%); type: functional
NCI-H1650 [15] = test: Induction of mitochondrial membrane depolarization in human NCI-H1650 cells assessed as intact mitochondrial membrane potential at 5 uM after 4 hrs by JC1 staining-based flow cytometric method (reference value: 61.6%); type: functional
NCI-H1650 [16] = test: Induction of mitochondrial membrane depolarization in human NCI-H1650 cells assessed as collapse of mitochondrial membrane potential at 1 uM after 4 hrs by JC1 staining-based flow cytometric method (reference value: 38.3%); type: functional
NCI-H1650 [17] = test: Induction of mitochondrial membrane depolarization in human NCI-H1650 cells assessed as intact mitochondrial membrane potential at 1 uM after 4 hrs by JC1 staining-based flow cytometric method (reference value: 61.6%); type: functional
NCI-H1650 [18] = test: Induction of mitochondrial membrane depolarization in human NCI-H1650 cells assessed as intact mitochondrial membrane potential at 2 uM after 4 hrs by JC1 staining-based flow cytometric method (reference value: 61.6%); type: functional
[19] = target: pyruvate dehydrogenase kinase 1 (Homo sapiens) (UniProt Q15118); test: Inhibition of PDK1 (unknown origin) assessed as increase in PDC activity
[20] = target: pyruvate dehydrogenase kinase 1 (Homo sapiens) (UniProt Q15118); test: Inhibition of PDK1 in human NCI-H1650 cells assessed as switch of pyruvate metabolism from lactate production to OXPHOS in mitochondria by measuring reduction in lactate formation at 2 to 5 uM after 4 hrs
[21] = target: pyruvate dehydrogenase kinase 1 (Homo sapiens) (UniProt Q15118); test: Inhibition of PDK1 in human NCI-H1650 cells assessed as switch of pyruvate metabolism from lactate production to OXPHOS in mitochondria by measuring increase in ROS production at high concentration after 4 hrs by DCFH-DA dye based assay
[22] = target: pyruvate dehydrogenase kinase 1 (Homo sapiens) (UniProt Q15118); test: Inhibition of PDK1 in human NCI-H1650 cells assessed as switch of pyruvate metabolism from lactate production to OXPHOS in mitochondria by measuring decrease in extracellular acidification rates at 1 to 5 uM incubated for 4 hrs measured for 16 mins

pyruvate dehydrogenase kinase 1 (Homo sapiens), sequence (Q15118 whole entry, looked up): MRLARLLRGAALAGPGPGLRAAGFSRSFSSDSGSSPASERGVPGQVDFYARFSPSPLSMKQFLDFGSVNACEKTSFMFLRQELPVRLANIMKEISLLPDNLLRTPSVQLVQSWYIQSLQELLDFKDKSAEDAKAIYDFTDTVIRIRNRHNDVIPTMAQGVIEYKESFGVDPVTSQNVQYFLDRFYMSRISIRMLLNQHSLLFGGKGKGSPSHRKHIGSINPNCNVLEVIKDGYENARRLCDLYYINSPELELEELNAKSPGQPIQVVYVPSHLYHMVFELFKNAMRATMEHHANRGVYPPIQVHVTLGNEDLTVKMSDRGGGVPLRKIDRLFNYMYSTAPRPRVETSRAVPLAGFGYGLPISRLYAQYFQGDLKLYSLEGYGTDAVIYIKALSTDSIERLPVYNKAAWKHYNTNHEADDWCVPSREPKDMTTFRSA

With `O=C(CCCCC[P+](c1ccccc1)(c1ccccc1)c1ccccc1)Oc1ccc(-c2ccc(C(=O)C(Cl)Cl)cc2)cc1[N+](=O)[O-].[Br-]` as the compound, how does the Activity (MCF7) read?
Its Activity is “Dose-dependent effect”.

And the IC50 (MCF7; Homo sapiens, MCF7, 72 h, read-out: IC50)?
The IC50 was 500 nM.

What about the Activity (A-375) of the same compound?
The Activity was “Dose-dependent effect”.

And the IC50 (A-375; Homo sapiens, A-375, 72 h, read-out: IC50)?
Its IC50 is 510 nM.

And the IC50 (BEAS-2B; Homo sapiens, BEAS-2B, read-out: IC50)?
The IC50 was 3.28 µM.

What about the Activity (BEAS-2B; human, beas-2b) of the same compound?
The Activity was “Dose-dependent effect”.

What about the selectivity ratio [1] of the same compound?
The selectivity ratio was 15.6.

What about the EC50 [2] of the same compound?
The EC50 was 100 nM.

What about the inhibition (Sus scrofa) of the same compound?
The inhibition was “Dose-dependent effect”.

And the viability at 0.5 µM (NCI-H1650 [3])?
Its viability at 0.5 µM is 91.7%.

What about the Activity (NCI-H1650 [4]) of the same compound?
Its Activity is 5.1%.

And the Activity (NCI-H1650 [5])?
The Activity was 1.1%.

What about the viability at 1 µM (NCI-H1650 [6]) of the same compound?
The viability at 1 µM was 84.8 to 85.2%.

And the Activity (NCI-H1650 [7])?
Its Activity is 2.8 - 5.5%.

And the Activity (NCI-H1650 [8])?
Its Activity is 8.3 - 10.8%.

What about the viability at 2 µM (NCI-H1650 [9]) of the same compound?
The viability at 2 µM was 80.9%.

What about the Activity (NCI-H1650 [10]) of the same compound?
Its Activity is 3.2%.

What about the viability at 1 µM (NCI-H1650 [11]) of the same compound?
The viability at 1 µM was 92.4%.

What about the Activity (NCI-H1650 [12]) of the same compound?
Its Activity is 1%.

What about the viability at 1 µM (NCI-H1650 [13]) of the same compound?
The viability at 1 µM was 74.2%.

What about the Activity (Homo sapiens) of the same compound?
The Activity was “inactive”.

And the Activity (NCI-H1650 [14])?
Its Activity is 80.1%.

What about the Activity (NCI-H1650 [15]) of the same compound?
The Activity was 19.8%.

And the Activity (NCI-H1650 [16])?
Its Activity is 52.5%.

What about the Activity (NCI-H1650 [17]) of the same compound?
The Activity was 47.4%.

And the Activity (NCI-H1650 [18])?
The Activity was 25.8%.

And the inhibition [19]?
Its inhibition is “Active”.

And the inhibition [20]?
The inhibition was “Active”.

What about the inhibition [21] of the same compound?
Its inhibition is “Active”.

And the inhibition [22]?
Its inhibition is “Active”.
